High-throughput results: PubChem BioAssay, Broad Institute
This is a sample that favours compounds with a hit; in the whole collection about 2.6% have one here.
INS-1E GSIS act – primary screen for activators of insulin secretion dependent on glucose, INS-1E cells, GLuc reporter luminescence; INS-1E GLuc reporter insulin secretion, 2-3 h; activation, % at 16.6 µM; 370,000 tested, 0.61% active; AID 743287;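 active = lowest replicate activation of at least 40%, so every replicate reaches that level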
DENV2 CPE – protects cells from dengue virus 2 cytopathic effect; DENV2-infected cells, cytopathic effect rescue, plate reader; CPE inhibition, % at 9.99 µM; 350,000 tested, 1.7% active; AID 651640; in the data active = CPE inhibition above about 20%, passing the limit was not always enough; inconclusive = no clear call, values can overlap the other calls; tested in BHK-21 cells
F508del corr – CFTR F508del correction in bronchial cells; AID 720511; activity (quench increase), % at 7.58 µM; 350,000 tested, 0.36% active; CFBE cells, YFP halide quenching; stimulated with forskolin plus potentiator P3; % fluorescence drop versus neutral controls;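 active = mean added fluorescence quench of at least 8% versus neutral control, with both replicates also reaching 8%; inconclusive = only one of the mean or replicate conditions met; inactive = mean below 8% and not both replicates reaching 8%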;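 note: cells transiently co-express mutant CFTR-F508del with the halide-sensitive YFP; corrector assay measuring rescue of mutant channel to the surface after 24 h compound exposure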
miR122 inh – inhibitors of miR-122 in Huh7 cells; Huh7 miR-122 Renilla luciferase sensor, 48 h; neutral wells = 0, positive control = 100; activation (reporter increase), % at 12.5 µM; 340,000 tested, 0.3% active; AID 602342;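 active = mean replicate activation score at least 90 and every replicate individually at or above 90; inconclusive = only one of the two criteria met; inactive = neither criterion met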;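 note: higher luciferase means less miR-122 activity so hits act as miR-122 inhibitors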
ERAP1 HTS inh – ERAP1 (human) enzyme inhibition; Q9NZ08; recombinant ERAP1, Leu-AMC fluorescence, 60 min; inhibition, % at 10.7 µM; 340,000 tested, 0.15% active; AID 652197;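 active = mean replicate inhibition of at least 30%, or all replicates individually reaching that 30% level; inactive = mean below 30% and not every replicate reaching it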
E-selectin induc – E-selectin induction on HUVECs; P16581; activation, % at 7.58 µM; 260,000 tested, 0.37% active; HUVEC E-selectin immunofluorescence imaging; normalized: neutral wells 0, TNF-alpha wells 100;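 active = mean E-selectin-positive cell signal at least 10% of the positive control, reached in at least 60% of replicates, without over 20% cell loss; inconclusive = no rule given, readout overlaps actives, possibly toxicity-flagged; inactive = the rest, including those meeting only one limit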
Target sequence (P16581 whole entry, looked up): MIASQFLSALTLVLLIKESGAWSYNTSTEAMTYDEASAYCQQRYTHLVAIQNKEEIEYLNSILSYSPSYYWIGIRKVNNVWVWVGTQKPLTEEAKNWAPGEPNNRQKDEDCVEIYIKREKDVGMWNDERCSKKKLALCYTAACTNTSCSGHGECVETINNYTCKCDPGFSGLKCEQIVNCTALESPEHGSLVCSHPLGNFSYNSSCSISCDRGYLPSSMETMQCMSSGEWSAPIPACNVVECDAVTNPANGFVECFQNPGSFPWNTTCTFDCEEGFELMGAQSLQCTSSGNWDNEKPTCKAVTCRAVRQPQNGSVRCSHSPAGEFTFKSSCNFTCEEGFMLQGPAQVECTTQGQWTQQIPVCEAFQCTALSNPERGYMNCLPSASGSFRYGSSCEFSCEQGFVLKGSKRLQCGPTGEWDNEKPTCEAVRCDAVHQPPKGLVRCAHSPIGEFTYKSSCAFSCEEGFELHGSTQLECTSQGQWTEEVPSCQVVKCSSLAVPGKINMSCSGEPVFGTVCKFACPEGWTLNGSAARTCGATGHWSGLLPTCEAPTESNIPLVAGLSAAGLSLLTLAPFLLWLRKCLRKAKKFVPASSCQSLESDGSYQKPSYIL
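Test system – human umbilical vein endothelial cells (HUVEC), E-selectin induction · Input – 3,000 HUVEC seeded per well · Buffer or medium – EGM-2, gelatin · Compound dosing – single-point compound dose · Detection – immunofluorescence imaging · Measure – percent E-selectin-positive cells · Controls – TNF-alpha high, DMSO low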
Hits are given with their value; . = inactive; ? = inconclusive; / = no result given; [ ] = another dose, or the depositor's remark.

SMILES | INS-1E GSIS act | DENV2 CPE | F508del corr | miR122 inh | ERAP1 HTS inh | E-selectin induc
O=C(N[C@H]1CC[C@@H](CCn2cc(-c3ccccn3)nn2)O[C@H]1CO)c1cccnc1 | . | . | . | / | . | .
C[C@H](CO)N1C[C@H](C)[C@@H](CN(C)Cc2ccccc2)OCCCC[C@H](C)Oc2ccc(NC(=O)NC3CCCCC3)cc2C1=O | . | . | . | . | . | .
CCN(CC)c1ccc(CN(C(=O)c2cccs2)C2CCS(=O)(=O)C2)cc1 (stereo not drawn) | . | . | . | / | . | /
C[C@@H]1CCCCO[C@H](CN(C)C)[C@@H](C)CN([C@@H](C)CO)C(=O)c2cc(NC(=O)Nc3ccccc3)ccc2O1 | . | . | . | . | . | .
COc1ccc(S(=O)(=O)Nc2ccc3c(c2)C(=O)N([C@@H](C)CO)C[C@@H](C)[C@@H](CN(C)Cc2ccc(Cl)c(Cl)c2)O3)cc1 | . | . | . | . | . | 42
COc1ccc(C(=O)COC(=O)C2CC3CCCC(C2)C3=O)cc1Br (stereo not drawn) | 57.6 | . | . | / | . | .
COc1ccc2c3c(n(C)c2c1)[C@@H](CO)N(Cc1ccc(F)cc1)CC31CN(CC2CCOCC2)C1 | . | 99 | . | / | / | .
C[C@@H]1CN([C@H](C)CO)S(=O)(=O)c2ccc(-c3ccccc3)cc2O[C@H]1CN(C)Cc1ccccn1 | . | . | 16 | . | . | .
CCOC(=O)CN1NC2(CCCCCC2)NC1=S | . | . | . | / | 35 | .
COc1ccc(C(=O)c2ccc3oc(-c4ccc(OC)cc4)c(C#CCCO)c3c2)cc1 | . | 78.9 | . | . | . | .
C=CCNc1ncnc2c1ncn2[C@H]1CN(Cc2cc(OC)c(OC)c(OC)c2)C[C@@H](CO)O1 | 42 | . | . | . | . | /
COc1cccc(NC(=O)N(C)C[C@H]2Oc3ncc(C4=CCCCC4)cc3C(=O)N([C@H](C)CO)C[C@@H]2C)c1 | . | ? | . | . | . | .
COc1ccc(-c2cc(-c3ccccc3)c(C#N)c(SCC(=O)O)n2)cc1 | . | . | . | . | . | .
CCOC1=C2[C@@H](CN(S(=O)(=O)c3ccc(C)cc3)[C@H]2c2ccc(Cl)cc2)[C@H]2C(=O)N(c3ccccc3)C(=O)[C@H]2C1 | . | . | 11 | . | / | /
Cc1ccc(S(=O)(=O)NC(C(=O)Oc2ccc3ccc(=O)oc3c2)c2ccccc2)cc1 (stereo not drawn) | . | / | / | . | / | .
CCC(=O)N1CCCCN2[C@H](CO)[C@@H](c3ccc(C#Cc4cccnc4)cc3)[C@H]2C1 | . | . | . | . | . | .
CCC(=O)N1CCCCN2[C@H](C1)[C@H](c1ccc(C#Cc3cccnc3)cc1)[C@@H]2CO | . | 28 | . | . | . | .
COc1ccccc1NS(=O)(=O)c1c(C)[nH]c(C)c1C(=O)N1CCCC1 | . | . | . | . | . | 50
C[C@H](CO)N1C[C@H](C)[C@H](CN(C)C)Oc2c(NC(=O)Nc3cccc4ccccc34)cccc2C1=O | . | 34 | . | / | . | /
COCCNC(=O)C[C@@H]1C[C@H]2c3cc(NC(=O)Nc4ccc(OC)cc4)ccc3O[C@H]2[C@@H](CO)O1 | . | 114 | . | . | . | .
COc1ccc(C)cc1S(=O)(=O)Nc1cccc(SC)c1 | / | / | / | 166 | / | /
Cc1noc(C)c1NC(=O)N(C)C[C@@H]1Oc2c(NC(=O)c3ccc(-c4nccs4)cc3)cccc2C(=O)N([C@@H](C)CO)C[C@@H]1C | . | . | . | . | . | /
CS(=O)(=O)Nc1ccc2c(c1)[C@H]1C[C@H](CC(=O)NCc3ccccc3)O[C@@H](CO)[C@H]1O2 | . | . | . | . | . | .
O=c1cc(CN2CCCCCC2)nc2sccn12 | . | . | . | / | . | /
CCCCn1c(=O)n(C)c(=O)c2c3c(sc21)COC(C)(C)C3 | 45 | / | / | . | / | /
SMILES | INS-1E GSIS act | DENV2 CPE | F508del corr | miR122 inh | ERAP1 HTS inh | E-selectin induc
CC(=O)C1CN(S(=O)(=O)c2ccc(C)cc2)C(c2ccccc2)CC1C (stereo not drawn) | . | 39 | . | / | . | .
CC(C)SCc1cc(N2CCCC2)nc(-c2ccccc2)n1 | . | 26.1 | . | / | . | .
Cn1nc(C(C)(C)C)cc1N1C(=O)CCC1(C)C(=O)Nc1ccc2c(c1)OCCO2 (stereo not drawn) | . | 24 | . | . | . | .
CCC(=O)N1C[C@H](C)[C@@H](OC)CN(C)C(=O)c2cc(NC(=O)CC(F)(F)F)ccc2OC[C@@H]1C | . | / | / | / | / | /
COCC(=O)NC[C@@H]1[C@@H](c2ccc(C3=CCCC3)cc2)[C@@H](CO)N1C(=O)C1CC1 | . | 25.1 | . | . | . | .
CCOC(=O)C1=C(C)NC(C)=C(C(=O)OCC)C1c1ccc(OC)cc1 | / | / | / | / | / | .
COc1ccc(-c2ccc(C(=O)C3CC3)cc2)cc1 | . | . | / | / | . | .
COc1cc(OC)cc(C(=O)NCCOc2ccccc2)c1 | / | / | / | . | / | /
COC(=O)[C@]1(Cc2ccccc2)N[C@H](CN(C)C(=O)Nc2ccc(Cl)cc2)[C@@H]2C(=O)N(Cc3ccccc3)C(=O)[C@@H]21 | . | 22 | . | . | . | /
CCOc1ccccc1C(=O)OCC(=O)NCc1ccc2c(c1)OCO2 | 47 | . | . | / | . | .
Cn1c(SCc2nnc3n2CCCCC3)nc2ccccc21 | 66.1 | / | / | . | / | /
O=C(C1CCCC1)N1CC2(C1)[C@@H](c1ccccc1)[C@@H](CO)N2Cc1ccc(Cl)cc1 | . | . | . | / | . | .
CC(C)Cc1nc2sc3c(=O)n(N)cnc3c2c2c1COC(C)(C)C2 | . | . | . | . | . | /
O=[N+]([O-])c1c(NCCCO)cc(Sc2nc3ccccc3s2)c2nonc12 | 134 | / | / | . | . | /
CO[C@@H]1CN(C)C(=O)c2cc(NC(=O)C3CCC3)ccc2OC[C@H](C)N(C(=O)CN(C)C)C[C@H]1C | . | . | . | / | . | .
CC(C)NC(=O)N[C@H]1CC[C@H](CC(=O)O)O[C@H]1CO | . | . | . | . | . | .
Clc1cccc(Cl)c1CSc1nnc(CN2CCOCC2)n1-c1ccccc1 | / | / | / | 125.8 | / | /
O=C(Nc1nc(-c2ccc([N+](=O)[O-])cc2)cs1)C1=COCCO1 | / | 42 | . | . | . | .
COc1ccc(-n2nnnc2SCC(=O)c2ccc(O)c(O)c2)cc1 | / | / | / | . | / | /
C/C=C1\COC(C(=O)NCc2ccccc2)(C(F)(F)F)C=C1C=C1CCCCC1 (stereo not drawn) | 141 | . | . | / | . | .
